Legend:
HEK293 cell line = experiment: Cytotoxicity / survival in HEK293 cells, same conditions as the NF-κB assay; assay type: cell-based, human
[1] = system: TNF-α-induced NF-κB activity; assay type: cell-based, human; conditions: at 50 μM; TNF-α 2 ng/mL, 6 h
[2] = Chemical stability of 2 monitored by 1H and 13C NMR; assay type: physicochemical; conditions: in DMSO-d6 at room temperature (20 °C), after a month
In short: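 1D 1H and 13C spectra were recorded at 400 MHz or 500 MHz. Conversion was judged from a second set of NMR signals assigned to the C-8′ dehydration product.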

Xanthomonas oryzae = conditions: cited from earlier work
dicotyledons = conditions: cited from earlier work

“9′-deoxy-8′,8′-dihydroxyherbicidin B [Compound 2]” gave an NF-κB % survival (HEK293 cell line; % survival at a concentration of 50 μM) of 45.1 ± 5.7%, an IC50 (HEK293 cell line; read-out: HEK293 cell line cytotoxicity IC50, same conditions as the NF-κB assay) of 13.7 ± 3.3 µM and an NF-κB % inhibition [1] of 96.2 ± 4.9%. For the same compound, the “conversion of 2 to 2a (dehydration at C-8′)” value [2] was roughly 70%.

In the case of aureonucleomycin [Compound 9], the “growth inhibition of Xanthomonas oryzae” value (Xanthomonas oryzae) is listed as “significantly inhibited the growth”, the herbicidal activity (dicotyledons) is listed as “herbicidal” and the toxicity toward dicotyledons (dicotyledons) is listed as “selectively toxic”.

In the case of `COC(=O)[C@H]1O[C@@H]2C[C@H]3O[C@@H](n4cnc5c(N)ncnc54)[C@H](OC)[C@H]3O[C@@]2(O)[C@@H](O)[C@@H]1O` [Compound 5, Herbicidin B], the “growth inhibition of Xanthomonas oryzae” value (Xanthomonas oryzae) is given as “significantly inhibited the growth”, the herbicidal activity (dicotyledons) is given as “herbicidal” and the toxicity toward dicotyledons (dicotyledons) is given as “selectively toxic”.

For `C/C=C(\CO)C(=O)O[C@H]1[C@H](O)[C@@H](C(=O)OC)O[C@@H]2C[C@H]3O[C@@H](n4cnc5c(N)ncnc54)[C@H](OC)[C@H]3O[C@]21O` [Compound 4, Herbicidin A], the “growth inhibition of Xanthomonas oryzae” value (Xanthomonas oryzae) is given as “significantly inhibited the growth”, the herbicidal activity (dicotyledons) is given as “herbicidal” and the toxicity toward dicotyledons (dicotyledons) is given as “selectively toxic”.
